# Screens: PubChem, Johns Hopkins Ion Channel Center
# In the library only some 3.8% were active in any assay of this set; here they are far more common.
# Kir21 inh = blocks the mouse Kir2.1 inward-rectifier potassium channel | 310,000 compounds, 0.85% hits | B-score at 10 µM | P35561 | HEK293-Kir2.1, FluxOR thallium flux fluorescence; stronger effect = lower value;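 active = fluorescence ratio B-score at or below minus 3 SD of library scores, with starting-brightness B-score within 2 SD, cut at about -4.2 in these data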;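 note: channel flux triggered by added potassium and thallium sulfate stimulus; B-score of peak minus minimum fluorescence over baseline after thallium stimulus; more negative B-score means stronger Kir2.1 block with less thallium influx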
# KCNQ1 act = potentiators or activators of human KCNQ1 potassium channel | P51787 | B-score at 10 µM | AID 2648 | CHO-K1 KCNQ1, thallium flux FluxOR fluorescence; stronger effect = higher value | 310,000 compounds, 0.35% hits;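 active = fluorescence ratio B-score, a plate-corrected score, at least three library SD, with initial intensity B-score within 5 SD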
# Target sequence (P51787 whole entry, looked up): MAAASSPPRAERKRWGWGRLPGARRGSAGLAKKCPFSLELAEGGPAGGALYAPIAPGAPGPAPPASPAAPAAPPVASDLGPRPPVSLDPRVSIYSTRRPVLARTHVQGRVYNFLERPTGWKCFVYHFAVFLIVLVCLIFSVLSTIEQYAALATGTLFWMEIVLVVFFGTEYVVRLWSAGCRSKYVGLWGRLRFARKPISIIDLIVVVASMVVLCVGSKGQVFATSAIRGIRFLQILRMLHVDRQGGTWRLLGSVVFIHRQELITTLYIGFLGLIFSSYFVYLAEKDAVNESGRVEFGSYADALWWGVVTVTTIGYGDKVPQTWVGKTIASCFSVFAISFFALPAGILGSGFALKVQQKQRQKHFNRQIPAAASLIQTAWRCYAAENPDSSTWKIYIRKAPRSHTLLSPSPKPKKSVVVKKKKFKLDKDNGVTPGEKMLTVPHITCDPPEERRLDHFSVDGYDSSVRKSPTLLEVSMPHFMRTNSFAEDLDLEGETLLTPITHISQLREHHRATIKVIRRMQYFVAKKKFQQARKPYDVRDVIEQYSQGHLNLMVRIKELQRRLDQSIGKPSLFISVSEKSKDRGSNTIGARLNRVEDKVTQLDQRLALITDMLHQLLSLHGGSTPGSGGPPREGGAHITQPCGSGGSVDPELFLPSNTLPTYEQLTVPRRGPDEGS
#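 Material: CHO-K1 cells stably expressing KCNQ1. Medium: assay buffer for compound exposure, DMSO matched across wells. Reagent: K+/Tl+ depolarizing stimulus. Compound dosing: single-concentration screen. Times: 37 °C overnight plating, 90-min dark dye load, 20-min compound pretreatment. Technique: FluxOR Tl+ flux fluorescence.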
# KCNK9 block = human KCNK9 channel inhibition; Q9NPC2; HEK293 KCNK9, FluxOR thallium flux fluorescence; stronger effect = lower value; 310,000 compounds, 1.2% hits; B-score at 10 µM;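 active = ratio B-score over 3 SD below the library mean, with starting fluorescence within 5 SD of its mean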;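 note: negative B-score means less thallium flux so channel inhibition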
# KCNQ1 inh = inhibitors of human KCNQ1 potassium channel; P51787; CHO-K1 KCNQ1, FluxOR thallium flux fluorescence; stronger effect = higher value; B-score at 10 µM; 310,000 compounds, 1.3% hits;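 active = compounds whose thallium flux B-score, printed positive for inhibition, exceeds three library SD while starting fluorescence stays within three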;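 note: channel opened by potassium depolarization with thallium stimulus after 20 min compound exposure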
# KCNK3 block = human KCNK3 channel inhibition, primary screen. O14649. CHO-KCNK3 thallium flux, FluxOR fluorescence; stronger effect = lower value. B-score at 10 µM. 340,000 compounds, 0.84% hits;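 active = B-score under library mean minus 4 SD, starting fluorescence ratio at most library mean plus 5 SD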;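 note: more negative B-score means stronger inhibition of thallium flux through KCNK3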
# hERG protect = shields human hERG channel from block by proarrhythmic agents; Q12809; CHO-hERG, FluxOR thallium flux, dofetilide IC70 present; activation (rescue from dofetilide block), less the hit threshold, % at 10 µM; 310,000 compounds, 0.51% hits; AID 1511;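 active = activation above the mean of controls blocked by dofetilide plus 5 SD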;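 note: thallium influx through hERG after potassium depolarization seen as dye fluorescence rise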
# KCNK9 block conf = confirmation of human KCNK9 potassium channel inhibitors | HEK293 KCNK9 cells, FluxOR thallium flux fluorescence | 4,900 compounds, 43% hits | shares compounds with KCNK9 block | inhibition, % at 10 µM;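 active = thallium signal inhibited by more than 5 SD of the compound-free buffer control wells, on both duplicate plates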;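 note: 0% = assay buffer control wells without compound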
# Kir21 sel = tests whether KCNK9 modulators also affect mouse Kir2.1; AID 492993; shares compounds with KCNK9 block; 4,900 compounds, 4% hits; inhibition, % at 10 µM; Kir2.1 cells, FluxOR thallium flux fluorescence;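 active = thallium signal drop more than 5 SD beyond the mean of the no-compound control wells, seen in both duplicate plates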;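 note: signal is fluorescence rise after thallium addition divided by baseline fluorescence; plate controls were assay buffer only for no effect and full block by chlorpromazine control for full effect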
# HEK293 Tl ctr = second check of KCNK9 modulator effects in non-induced HEK293 cells; shares compounds with KCNK9 block; FluxOR thallium flux; inhibition, % at 10 µM; 4,900 compounds, 40% hits; AID 492997;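 active = thallium signal drop beyond 5 SD of the untreated control mean, on both duplicate plates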;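 note: plate controls were buffer only IC0 wells for no effect and SID17386958 at its maximal inhibitory level for full effect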
# * = called active by the depositor; i = inactive; . = no result shown.
SMILES,Kir21 inh,KCNQ1 act,KCNK9 block,KCNQ1 inh,KCNK3 block,hERG protect,KCNK9 block conf,Kir21 sel,HEK293 Tl ctr
CCOc1cc(/C=N/NC(=O)c2ccccc2OCc2ccc(F)cc2)ccc1O,.,.,.,.,i,.,.,.,.
CC(C)CC(OC(=O)CC1Sc2ccccc2NC1=O)C(=O)NC1CCCC1 (stereo not drawn),1.8,i,-8.9*,i,i,-6,i,i,i
Oc1c(Br)cc(/C=N/n2c(-c3ccccc3)n[nH]c2=S)c(Br)c1O,0.34,i,i,i,.,-10,.,.,.
Cc1ccccc1C1CCCN(Cc2nc(CC3CC3)no2)C1 (stereo not drawn),0.06,i,i,i,i,-18,i,i,i
O=C(Nc1ccc(Cn2ccnc2)cc1)c1cccc(C(F)(F)F)c1,-0.72,i,i,i,i,-5,.,.,.
CCN1C[C@@H]2[C@@H]3C(=O)N(Cc4ccccc4)C(=O)[C@@H]3[C@](C)(C1=O)N2C(=O)c1ccc(Cl)c(Cl)c1,.,.,.,.,i,.,.,.,.
Cc1cccc(N=C2CCCC2C(=O)Nc2cccc(C)c2C)c1C (stereo not drawn),.,.,.,.,i,.,.,.,.
COc1ccc(C(O)(CCc2ccccc2)CCN2CCCCC2)cc1 (stereo not drawn),-0.54,i,i,i,i,-7,.,.,.
Cc1ccc(-n2[nH]c(C)c(/C=N/NC(=O)c3ccc([N+](=O)[O-])cc3)c2=O)c(C)c1,-0.08,i,i,i,.,-8,.,.,.
Cc1cccnc1CCNC(=O)c1ccc(OC2CCN(Cc3ccccn3)CC2)cc1,-1.1,i,i,i,i,-11,.,.,.
COc1ccc(N=C(c2ccccc2)c2c(C)[nH]n(-c3ccccc3)c2=O)c(OC)c1,-0.7,i,i,6*,i,-16,i,i,32%*
CC(=O)Nc1ccc(NC(=O)c2cccc3c2-c2ccccc2C3=O)cc1,0.94,i,i,i,i,-7,.,.,.
CC(C)CN1C(=O)NC2(CCCc3ccccc32)C1=O (stereo not drawn),-1.3,i,i,i,i,-5,.,.,.
CCOC(=O)c1c(-c2ccc(C)o2)csc1N,-0.53,i,i,i,i,-9,.,.,.
c1ccc(Cn2nnnc2C(c2cccs2)N2CCc3ccccc3C2)cc1 (stereo not drawn),-0.34,i,-12*,i,i,-10,i,i,32%*
Cc1sc2ncnc(N3CCCCC3C)c2c1C (stereo not drawn),-1.4,i,i,i,i,-14,.,.,.
O=C1c2ccccc2C(O)(c2ccccc2)N1c1ccc([N+](=O)[O-])cc1Cl (stereo not drawn),.,.,.,.,i,.,.,.,.
O=C(NCC1CCN(Cc2ccc(F)cc2)CC1)Nc1cc(F)ccc1F,-1.3,i,i,i,i,-4,.,.,.
CC(=O)n1cc([C@H]2C=C(C(=O)NCc3ccccc3)O[C@@H](OCCCCO)C2)c2ccccc21,-0.36,i,i,i,i,-13,i,i,i
Cc1nn(-c2ccccc2)c(Cl)c1/C=N\NC(=O)c1cncc(Br)c1,-0.11,i,i,i,i,-12,.,.,.
COC(=O)CCN(C(=O)c1cccc([N+](=O)[O-])c1)c1ccccn1,1.4,i,i,i,i,-1,.,.,.
CC(=O)Nc1cccc(-c2nc3ccc(NC(C)=O)cc3[nH]2)c1,-1.8,i,i,i,i,-4,.,.,.
COc1ccc(Cn2c(SCC(=O)NCc3ccco3)nc3ccsc3c2=O)cc1,-0.02,i,i,i,i,-3,.,.,.
